Data from ChEMBL document CHEMBL2203173 (J Med Chem, 2012).

Key:
Mus musculus [1] = test: Cardiotoxicity in human DMS53 cells xenografted BALB/c nu/nu mouse at 20 mg/kg, po administered for 3 times a week measured after 20 days; type: toxicity, organism-based, DMS-53; design: dose 20 mg/kg, route oral; details: in vivo, 480 h
How it was run: (§1)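 DMS-53 xenograft nude mice given oral gavage 3 times/week in 30% propylene glycol/saline for 20 days. Heart sections taken after 20 days were stained with Gomori Trichrome for fibrosis and viewed at 100×. Other organs were examined histologically.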

Mus musculus [2] = test: Toxicity in BALB/c nu/nu mouse xenografted with human DMS53 cells assessed as change in spleen histology at 7.5 mg/kg, po administered for 3 times a week measured after 20 days; type: organism-based, DMS-53; design: dose 7.5 mg/kg, route oral; details: in vivo, 480 h
How it was run: (§2)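 DMS-53 xenograft nude mice were gavaged 3 times/week in 30% propylene glycol/saline vehicle for 20 days and then sacrificed. Organ weights and histology of spleen, kidney, liver, heart, lungs and brain were compared with vehicle controls. n = 6-11 mice/condition.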

Mus musculus [3] = test: Toxicity in BALB/c nu/nu mouse xenografted with human DMS53 cells assessed as change in lungs histology at 7.5 mg/kg, po administered for 3 times a week measured after 20 days; type: organism-based, DMS-53; design: dose 7.5 mg/kg, route oral; details: in vivo, 480 h; how it was run: as §2
MRC5 = test: Antiproliferative activity at human MRC5 cells after 72 hrs by MTT assay; type: functional, cell-based; details: MRC5, 72 h
DMS-53 = test: Antiproliferative activity at human DMS53 cells after 72 hrs by MTT assay; type: functional, cell-based; details: Homo sapiens, DMS-53, 72 h
Mus musculus [4] = test: Toxicity in BALB/c nu/nu mouse xenografted with human DMS53 cells assessed as change in spleen histology at 10 mg/kg, po administered for 3 times a week measured after 20 days; type: organism-based, DMS-53; design: dose 10 mg/kg, route oral; details: in vivo, 480 h; how it was run: as §2
Mus musculus [5] = test: Toxicity in BALB/c nu/nu mouse xenografted with human DMS53 cells assessed as change in spleen histology at 20 mg/kg, po administered for 3 times a week measured after 20 days; type: organism-based, DMS-53; design: dose 20 mg/kg, route oral; details: in vivo, 480 h; how it was run: as §2
Mus musculus [6] = test: Toxicity in BALB/c nu/nu mouse xenografted with human DMS53 cells assessed as cardiac fibrosis at 7.5 mg/kg, po administered for 3 times a week measured after 20 days using Gomori Trichrome stain; type: organism-based, Heart, DMS-53; design: dose 7.5 mg/kg, route oral; details: in vivo, 480 h; how it was run: as §1
[7] = Toxicity in po dosed BALB/c nu/nu mouse xenografted with human DMS53 cells measured for 28 days; type: organism-based, DMS-53; details: in vivo
How it was run: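 Oral dose-range-finding study to set the maximum tolerated dose in nude mice bearing DMS-53 tumors, with dosing over a 28-day treatment period.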

Mus musculus [8] = test: Toxicity in BALB/c nu/nu mouse xenografted with human DMS53 cells assessed as change in heart histology at 7.5 mg/kg, po administered for 3 times a week measured after 20 days; type: organism-based, DMS-53; design: dose 7.5 mg/kg, route oral; details: in vivo, 480 h
How it was run: (§3)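 Nude mice bearing DMS-53 xenografts gavaged 3 times/week for 20 days, vehicle 30% propylene glycol/saline, vehicle controls, n = 6-11 mice/condition. Sacrifice on day 20. Organ weights and hematological indices recorded. Spleen, kidney, liver, heart, lungs and brain examined histologically, hearts stained with Gomori Trichrome for fibrosis.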

Mus musculus [9] = test: Toxicity in BALB/c nu/nu mouse xenografted with human DMS53 cells assessed as change in brain histology at 10 mg/kg, po administered for 3 times a week measured after 20 days; type: organism-based, DMS-53; design: dose 10 mg/kg, route oral; details: in vivo, 480 h; how it was run: as §3
Mus musculus [10] = test: Toxicity in BALB/c nu/nu mouse xenografted with human DMS53 cells assessed as change in liver histology at 10 mg/kg, po administered for 3 times a week measured after 20 days; type: organism-based, DMS-53; design: dose 10 mg/kg, route oral; details: in vivo, 480 h; how it was run: as §3
Mus musculus [11] = test: Cardiotoxicity in BALB/c nu/nu mouse xenografted with human DMS53 cells at 7.5 mg/kg, po administered for 3 times a week measured after 20 days; type: toxicity, organism-based, DMS-53; design: dose 7.5 mg/kg, route oral; details: in vivo, 480 h; how it was run: as §1
Mus musculus [12] = test: Toxicity in BALB/c nu/nu mouse xenografted with human DMS53 cells assessed as change in liver histology at 20 mg/kg, po administered for 3 times a week measured after 20 days; type: organism-based, DMS-53; design: dose 20 mg/kg, route oral; details: in vivo, 480 h; how it was run: as §3
Mus musculus [13] = test: Toxicity in BALB/c nu/nu mouse xenografted with human DMS53 cells assessed as change in lungs histology at 20 mg/kg, po administered for 3 times a week measured after 20 days; type: organism-based, DMS-53; design: dose 20 mg/kg, route oral; details: in vivo, 480 h; how it was run: as §3
A549 = test: Antiproliferative activity at human A549 cells after 72 hrs by MTT assay; type: functional, cell-based
Mus musculus [14] = test: Toxicity in BALB/c nu/nu mouse xenografted with human DMS53 cells assessed as change in kidney histology at 20 mg/kg, po administered for 3 times a week measured after 20 days; type: organism-based, DMS-53; design: dose 20 mg/kg, route oral; details: in vivo, 480 h; how it was run: as §3
Mus musculus [15] = test: Toxicity in BALB/c nu/nu mouse xenografted with human DMS53 cells assessed as change in hematocrit level at 10 mg/kg, po administered for 3 times a week measured after 20 days; type: organism-based, DMS-53; design: dose 10 mg/kg, route oral; details: in vivo, 480 h; how it was run: as §3
Mus musculus [16] = test: Toxicity in BALB/c nu/nu mouse xenografted with human DMS53 cells assessed as change in heart weight at 10 mg/kg, po administered for 3 times a week measured after 20 days; type: organism-based, DMS-53; design: dose 10 mg/kg, route oral; details: in vivo, 480 h; how it was run: as §3
Mus musculus [17] = test: Toxicity in BALB/c nu/nu mouse xenografted with human DMS53 cells assessed as change in brain histology at 20 mg/kg, po administered for 3 times a week measured after 20 days; type: organism-based, DMS-53; design: dose 20 mg/kg, route oral; details: in vivo, 480 h; how it was run: as §3
Mus musculus [18] = test: Toxicity in BALB/c nu/nu mouse xenografted with human DMS53 cells assessed as change in heart histology at 10 mg/kg, po administered for 3 times a week measured after 20 days; type: organism-based, DMS-53; design: dose 10 mg/kg, route oral; details: in vivo, 480 h; how it was run: as §3
Mus musculus [19] = test: Toxicity in BALB/c nu/nu mouse xenografted with human DMS53 cells assessed as cardiac fibrosis at 20 mg/kg, po administered for 3 times a week measured after 20 days using Gomori Trichrome stain; type: organism-based, Heart, DMS-53; design: dose 20 mg/kg, route oral; details: in vivo, 480 h; how it was run: as §1
Mus musculus [20] = test: Toxicity in BALB/c nu/nu mouse xenografted with human DMS53 cells assessed as change in spleen weight at 10 mg/kg, po administered for 3 times a week measured after 20 days; type: organism-based, DMS-53; design: dose 10 mg/kg, route oral; details: in vivo, 480 h; how it was run: as §2
Mus musculus [21] = test: Toxicity in BALB/c nu/nu mouse xenografted with human DMS53 cells assessed as change in kidney histology at 7.5 mg/kg, po administered for 3 times a week measured after 20 days; type: organism-based, DMS-53; design: dose 7.5 mg/kg, route oral; details: in vivo, 480 h; how it was run: as §3
Mus musculus [22] = test: Toxicity in BALB/c nu/nu mouse xenografted with human DMS53 cells assessed as change in heart histology at 20 mg/kg, po administered for 3 times a week measured after 20 days; type: organism-based, DMS-53; design: dose 20 mg/kg, route oral; details: in vivo, 480 h; how it was run: as §3
Mus musculus [23] = test: Toxicity in BALB/c nu/nu mouse xenografted with human DMS53 cells assessed as cardiac fibrosis at 10 mg/kg, po administered for 3 times a week measured after 20 days using Gomori Trichrome stain; type: organism-based, Heart, DMS-53; design: dose 10 mg/kg, route oral; details: in vivo, 480 h; how it was run: as §1
Mus musculus [24] = test: Toxicity in BALB/c nu/nu mouse xenografted with human DMS53 cells assessed as change in lungs histology at 10 mg/kg, po administered for 3 times a week measured after 20 days; type: organism-based, DMS-53; design: dose 10 mg/kg, route oral; details: in vivo, 480 h; how it was run: as §3
Mus musculus [25] = test: Toxicity in BALB/c nu/nu mouse xenografted with human DMS53 cells assessed as change in brain histology at 7.5 mg/kg, po administered for 3 times a week measured after 20 days; type: organism-based, DMS-53; design: dose 7.5 mg/kg, route oral; details: in vivo, 480 h; how it was run: as §3
Mus musculus [26] = test: Toxicity in BALB/c nu/nu mouse xenografted with human DMS53 cells assessed as change in hemoglobin level at 10 mg/kg, po administered for 3 times a week measured after 20 days; type: organism-based, DMS-53; design: dose 10 mg/kg, route oral; details: in vivo, 480 h; how it was run: as §3
Mus musculus [27] = test: Toxicity in BALB/c nu/nu mouse xenografted with human DMS53 cells assessed as change in kidney histology at 10 mg/kg, po administered for 3 times a week measured after 20 days; type: organism-based, DMS-53; design: dose 10 mg/kg, route oral; details: in vivo, 480 h; how it was run: as §3
Mus musculus [28] = test: Cardiotoxicity in human DMS53 cells xenografted BALB/c nu/nu mouse at 10 mg/kg, po administered for 3 times a week measured after 20 days; type: toxicity, organism-based, DMS-53; design: dose 10 mg/kg, route oral; details: in vivo, 480 h; how it was run: as §1

SMILES	Activity (Mus musculus [1])	Activity (Mus musculus [2])	Activity (Mus musculus [3])	IC50 (MRC5)	IC50 (DMS-53)	Activity (Mus musculus [4])	Activity (Mus musculus [5])	Activity (Mus musculus [6])	MTD at 672 h [7]	Activity (Mus musculus [8])	Activity (Mus musculus [9])	Activity (Mus musculus [10])	Activity (Mus musculus [11])	Activity (Mus musculus [12])	Activity (Mus musculus [13])	Activity (Mus musculus [14])	Activity (Mus musculus [15])	Activity (Mus musculus [16])	Activity (Mus musculus [17])	Activity (Mus musculus [18])	also measured
CN(C(=S)NN=C(c1ccccn1)c1ccccn1)C1CCCCC1.Cl	Non-toxic	Non-toxic	Non-toxic	> 10000 nM	7 nM	Non-toxic	Non-toxic	Non-toxic	20 mg/kg	Non-toxic	Non-toxic	Non-toxic	Non-toxic	Non-toxic	Non-toxic	Non-toxic	Non-toxic	Non-toxic	Non-toxic	Non-toxic	IC50 (A549; Homo sapiens, A549, 72 h): 4 nM; Activity (Mus musculus [19]): Non-toxic; Activity (Mus musculus [20]): Non-toxic; Activity (Mus musculus [21]): Non-toxic; Activity (Mus musculus [22]): Non-toxic; Activity (Mus musculus [23]): Non-toxic; Activity (Mus musculus [24]): Non-toxic; Activity (Mus musculus [25]): Non-toxic; Activity (Mus musculus [26]): Non-toxic; Activity (Mus musculus [27]): Non-toxic; Activity (Mus musculus [28]): Non-toxic
CCN(C)C(=S)NN=C(c1ccccn1)c1ccccn1.Cl	Non-toxic	Non-toxic	Non-toxic	> 10000 nM	6 nM	Non-toxic	Non-toxic	Non-toxic	10 mg/kg	Non-toxic	Non-toxic	Non-toxic	Non-toxic	Non-toxic	Non-toxic	Non-toxic	Toxic	Toxic	Non-toxic	Non-toxic	IC50 (A549; a549): 1 nM; Activity (Mus musculus [19]): Non-toxic; Activity (Mus musculus [20]): Non-toxic; Activity (Mus musculus [21]): Non-toxic; Activity (Mus musculus [22]): Non-toxic; Activity (Mus musculus [23]): Non-toxic; Activity (Mus musculus [24]): Non-toxic; Activity (Mus musculus [25]): Non-toxic; Activity (Mus musculus [26]): Toxic; Activity (Mus musculus [27]): Non-toxic; Activity (Mus musculus [28]): Non-toxic
